Assay results as given in article PMC2820722 (Journal of the American Chemical Society, 2010).
Peptide text beside a SMILES is read from it. * marks the point of attachment. Cbz = O=C(OCc1ccccc1)*

Columns and labels:
[1] = tested on: proteasome Ch-L catalytic subunit in yeast cell lysate (defective T-L/Ca-L); assay: Yeast cell lysate assay, double mutant strain; assay type: biochemical; settings: MG132 5 μM, peptide 5 9.25 μM, Fig. 1A green
[2] = Light-driven conversion of caged probe to active probe; assay type: physicochemical; settings: 349 nm pulsed UV laser; caged fluorescein derivative as reference (Fig. S-6)
Procedure, shortened: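 Uncaging by 349 nm diode-pumped Q-switched UV laser (5 ns pulses, 1 kHz, […] pulse energy) of the sample in a quartz cuvette. Dose was set by the number of pulses delivered and compared against an […] (CMNB)-fluorescein reference standard.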

[3] = tested on: 20S proteasome T-L active site; assay type: biochemical, Saccharomyces cerevisiae; settings: 30 μM peptide 5; 100 μM Boc-LRR-amc; purified 20S proteasome, Buffer A, 30 °C; λex 380 nm, λem 460 nm; Fig. 2B
[4] = tested on: proteasome with defective Ch-L subunit in yeast cell lysate; assay: Yeast cell lysate assay, defective Ch-L subunit; assay type: biochemical; settings: peptide 9.25 μM; ~1 mg protein/mL lysate; λex 600 nm, λem 700 nm; Fig. 1A brown
Procedure, shortened: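 Yeast cells (catalytic Thr→Ala) were harvested in log phase into 50 mM Tris-HCl pH 7.4, 1 mM EDTA, 5 mM MgCl2, drop-frozen in liquid nitrogen, cryolysed by grinding mill, and cleared (14000 rpm, 20 min, 4 °C). Protein was set equal by Bradford. The sensor was added as half the assay volume from a 2× solution, and fluorescence change was followed on a plate reader.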

[5] = tested on: 20S proteasome Ca-L active site; assay type: biochemical, Saccharomyces cerevisiae; settings: 30 μM peptide 5; 100 μM Z-LLE-βna; purified 20S proteasome, Buffer A, 30 °C; λex 342 nm, λem 425 nm; Fig. 2B

Compound: CC(C)C[C@@H](C=O)NC(=O)[C@H](CC(C)C)NC(=O)[C@H](CC(C)C)NC(=O)OCc1ccccc1 [MG132] (Cbz-Leu-Leu-Leu-aldehyde)
- Effect of inhibitor on hydrolytic activity towards peptide 5 in lysate [1]: completely abolishes hydrolytic activity

Compound: Ac-His-Trp-Ser-Leu-N(DMNB)-Lys(Fl)-amide [Peptide 10]
- Quantum yield for the photolytic conversion of 10 to 5 [2]: 0.08

Compound: Ac-His-Trp-Ser-Leu-Lys(Fl)-amide [Peptide 5]
- Effect of Ch-L substrate on rate of T-L substrate processing [3]: reduces the rate
- Fluorescence change of the sensor in lysate with defective Ch-L subunit [4]: barely perceptible fluorescence change
- Effect of Ch-L substrate on rate of Ca-L substrate processing [5]: reduces the rate
